Reference: ChEMBL document CHEMBL5705897, “Characterization of WZ4003 and HTH-01-015 as selective inhibitors of the LKB1-tumour-suppressor-activated NUAK kinases” (Biochem J, 2014)
The source made the active and inactive calls. No cut-off for these calls is given here.

Key:
[1] = target: Ephrin type-B receptor 4 (Homo sapiens) (UniProt P54760); test: Inhibition of recombinant human N-terminal His6-tagged EPHB4 (561 to 987 residues) expressed in baculovirus infected Sf21 cells assessed as remaining activity at 1 uM using Poly (Glu,Tyr) as substrate incubated for 30 mins in presence of [gamma-33P]ATP by filter binding method relative to control
Method in brief: (§1)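 Run within a 140-kinase specificity panel at the International Centre for Protein Kinase Profiling. Compounds were dissolved in DMSO and tested in vitro at 0.1 or 1 μM. Activity is expressed as percentage of kinase activity in DMSO control reactions, as the mean ± S.D. of triplicate reactions.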

[2] = target: Dual specificity tyrosine-phosphorylation-regulated kinase 3 (Homo sapiens) (UniProt O43781); test: Inhibition of recombinant human N-terminal GST-tagged DYRK3 (1 to 588 residues) expressed in Escherichia coli assessed as remaining activity at 1 uM using KKISGRLSPIMTEQ as substrate incubated for 30 mins in presence of [gamma-33P]ATP by filter binding method relative to control
Dual specificity tyrosine-phosphorylation-regulated kinase 3 (Homo sapiens), sequence (O43781 whole entry, the tested form may be a part): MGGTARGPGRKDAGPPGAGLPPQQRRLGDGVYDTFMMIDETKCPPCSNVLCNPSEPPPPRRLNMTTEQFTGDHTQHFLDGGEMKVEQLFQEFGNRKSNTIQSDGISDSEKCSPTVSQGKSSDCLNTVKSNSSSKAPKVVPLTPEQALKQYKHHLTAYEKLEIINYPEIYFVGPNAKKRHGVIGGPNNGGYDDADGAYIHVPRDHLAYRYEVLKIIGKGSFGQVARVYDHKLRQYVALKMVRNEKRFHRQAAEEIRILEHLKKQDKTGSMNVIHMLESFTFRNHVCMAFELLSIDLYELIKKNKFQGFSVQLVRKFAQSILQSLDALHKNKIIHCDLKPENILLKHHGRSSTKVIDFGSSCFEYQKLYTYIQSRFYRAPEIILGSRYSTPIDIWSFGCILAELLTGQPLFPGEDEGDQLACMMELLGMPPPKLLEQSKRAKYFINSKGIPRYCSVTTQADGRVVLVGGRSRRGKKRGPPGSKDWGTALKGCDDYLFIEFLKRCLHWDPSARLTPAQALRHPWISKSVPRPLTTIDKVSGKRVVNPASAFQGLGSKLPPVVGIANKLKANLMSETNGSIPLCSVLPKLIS
Method in brief: (§2)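 Screened at the International Centre for Protein Kinase Profiling against a 140-kinase panel, with inhibitor at 0.1 or 1 μM; activity expressed as percentage of DMSO control reactions, mean of triplicate reactions.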

[3] = target: Ribosomal protein S6 kinase alpha-1 (Homo sapiens) (UniProt Q15418); test: Inhibition of recombinant human N-terminal His6-tagged RSK1 (1 to 735 residues) expressed in baculovirus infected Sf21 cells assessed as remaining activity at 1 uM using KKLNRTLSVA as substrate incubated for 30 mins in presence of [gamma-33P]ATP by filter binding method relative to control; method in brief: as §2
Ribosomal protein S6 kinase alpha-1 (Homo sapiens), sequence (Q15418 whole entry, the tested form may be a part): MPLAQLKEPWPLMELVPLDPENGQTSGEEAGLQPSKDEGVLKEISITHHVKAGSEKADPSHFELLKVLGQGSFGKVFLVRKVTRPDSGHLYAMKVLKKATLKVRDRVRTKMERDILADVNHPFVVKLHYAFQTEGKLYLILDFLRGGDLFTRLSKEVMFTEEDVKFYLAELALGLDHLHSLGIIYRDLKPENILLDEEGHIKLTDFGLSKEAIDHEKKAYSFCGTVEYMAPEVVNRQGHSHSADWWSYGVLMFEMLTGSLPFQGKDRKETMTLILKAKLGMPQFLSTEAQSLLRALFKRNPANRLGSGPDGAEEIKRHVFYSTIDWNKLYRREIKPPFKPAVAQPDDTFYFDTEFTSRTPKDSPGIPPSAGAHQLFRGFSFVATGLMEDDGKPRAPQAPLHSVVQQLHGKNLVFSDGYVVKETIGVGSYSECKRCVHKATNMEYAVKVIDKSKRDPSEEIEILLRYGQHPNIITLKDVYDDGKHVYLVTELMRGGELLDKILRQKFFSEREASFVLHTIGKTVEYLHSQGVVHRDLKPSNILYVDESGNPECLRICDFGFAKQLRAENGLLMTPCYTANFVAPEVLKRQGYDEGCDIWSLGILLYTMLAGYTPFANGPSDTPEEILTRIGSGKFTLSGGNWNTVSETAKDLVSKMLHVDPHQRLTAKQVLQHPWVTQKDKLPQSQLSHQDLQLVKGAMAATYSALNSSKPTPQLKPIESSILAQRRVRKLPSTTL

[4] = target: Serine/threonine-protein kinase Chk1 (Homo sapiens) (UniProt O14757); test: Inhibition of recombinant human N-terminal GST-tagged CHK1 (1 to 476 residues) expressed in baculovirus infected Sf21 cells assessed as remaining activity at 1 uM using CHKtide as substrate incubated for 30 mins in presence of [gamma-33P]ATP by filter binding method relative to control; method in brief: as §2
Serine/threonine-protein kinase Chk1 (Homo sapiens), sequence (O14757 whole entry, the tested form may be a part): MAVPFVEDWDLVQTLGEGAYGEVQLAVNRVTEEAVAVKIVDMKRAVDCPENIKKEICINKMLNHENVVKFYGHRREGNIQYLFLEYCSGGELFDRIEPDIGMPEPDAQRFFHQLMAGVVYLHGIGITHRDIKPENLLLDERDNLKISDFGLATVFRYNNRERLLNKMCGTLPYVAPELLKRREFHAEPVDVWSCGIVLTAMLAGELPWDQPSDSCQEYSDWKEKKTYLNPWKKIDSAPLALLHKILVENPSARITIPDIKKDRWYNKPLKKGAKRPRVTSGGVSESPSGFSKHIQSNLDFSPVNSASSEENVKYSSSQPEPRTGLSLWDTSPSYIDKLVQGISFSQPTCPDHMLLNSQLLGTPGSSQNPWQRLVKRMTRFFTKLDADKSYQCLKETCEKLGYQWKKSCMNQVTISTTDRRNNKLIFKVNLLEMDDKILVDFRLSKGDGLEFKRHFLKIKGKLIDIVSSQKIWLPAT

[5] = tested on: Ribosomal protein S6 kinase beta-1 (Homo sapiens), P23443 [T412E]; test: Inhibition of recombinant human His6-tagged S6K1 T412E mutant (1 to 421 residues) expressed in baculovirus infected Sf21 cells assessed as remaining activity at 1 uM using KKRNRTLTV as substrate incubated for 30 mins in presence of [gamma-33P]ATP by filter binding method relative to control; method in brief: as §1
Ribosomal protein S6 kinase beta-1 (Homo sapiens), P23443 [T412E], sequence (P23443 whole entry T412E, looked up, the tested form may be a part): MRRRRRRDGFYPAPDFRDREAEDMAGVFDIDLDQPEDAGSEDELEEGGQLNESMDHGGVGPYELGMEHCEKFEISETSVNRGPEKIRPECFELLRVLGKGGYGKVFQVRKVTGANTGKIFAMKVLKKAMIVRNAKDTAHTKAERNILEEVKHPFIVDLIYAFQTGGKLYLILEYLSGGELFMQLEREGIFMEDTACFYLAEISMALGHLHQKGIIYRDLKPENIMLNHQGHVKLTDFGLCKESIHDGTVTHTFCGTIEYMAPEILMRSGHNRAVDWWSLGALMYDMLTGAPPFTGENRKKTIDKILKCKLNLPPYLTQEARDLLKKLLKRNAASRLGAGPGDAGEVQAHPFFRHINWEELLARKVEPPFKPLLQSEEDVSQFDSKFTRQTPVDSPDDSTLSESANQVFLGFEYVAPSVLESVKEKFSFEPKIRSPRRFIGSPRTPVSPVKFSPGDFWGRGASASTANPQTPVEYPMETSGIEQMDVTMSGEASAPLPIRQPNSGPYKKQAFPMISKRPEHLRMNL

[6] = tested on: U2OS; test: Antiproliferative activity against human U2OS cells assessed as reduction in cell viability at 10 uM after 5 days by CellTiter 96 non-radioactive cell proliferation assay; format: functional, cell-based; settings: time 5.0 day
Method in brief: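 Colorimetric CellTiter 96 AQueous proliferation assay in 96-well format; 2000 cells/well seeded for U2OS, 3000 cells/well for MEFs; grown 5 days with or without 10 μM inhibitor; run in triplicate. Inhibitors dissolved in DMSO, final DMSO in medium ≤1%. MEFs cultured in DMEM/10% FBS, glutamine, non-essential amino acids, sodium pyruvate.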

[7] = target: Testis-specific serine/threonine-protein kinase 1 (Homo sapiens) (UniProt Q9BXA7); test: Inhibition of recombinant human N-terminal GST-tagged TSSK1 (1 to 367 residues) expressed in Escherichia coli assessed as remaining activity at 1 uM using KKKVSRSGLYRSPSMPENLNRPR as substrate incubated for 30 mins in presence of [gamma-33P]ATP by filter binding method relative to control; method in brief: as §2
[8] = tested on: U2OS; test: Inhibition of cell invasion in human U2OS cells at 10 uM incubated for 16 hrs by matrigel based transwell assay; format: functional
Method in brief: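 Growth-factor-reduced Matrigel Transwell invasion: U2OS cells serum-deprived 2 h, detached, 2.5×10^5 cells in DMEM/1% BSA added to upper chambers in triplicate, DMEM/10% FBS as chemoattractant below; 16 h at 37 °C, 5% CO2 with or without 10 μM inhibitor in both compartments; cells on lower filter face fixed, stained, imaged ×10 and counted; mean ± S.D.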

[9] = target: Platelet-derived growth factor receptor alpha (Homo sapiens) (UniProt P16234); test: Inhibition of recombinant human PDGFRalpha (551 to 10589 residues) expressed in baculovirus infected Sf21 cells assessed as remaining activity at 1 uM using KKKKEEIYFFFG as substrate incubated for 30 mins in presence of [gamma-33P]ATP by filter binding method relative to control; method in brief: as §2
Platelet-derived growth factor receptor alpha (Homo sapiens), sequence (P16234 whole entry, the tested form may be a part): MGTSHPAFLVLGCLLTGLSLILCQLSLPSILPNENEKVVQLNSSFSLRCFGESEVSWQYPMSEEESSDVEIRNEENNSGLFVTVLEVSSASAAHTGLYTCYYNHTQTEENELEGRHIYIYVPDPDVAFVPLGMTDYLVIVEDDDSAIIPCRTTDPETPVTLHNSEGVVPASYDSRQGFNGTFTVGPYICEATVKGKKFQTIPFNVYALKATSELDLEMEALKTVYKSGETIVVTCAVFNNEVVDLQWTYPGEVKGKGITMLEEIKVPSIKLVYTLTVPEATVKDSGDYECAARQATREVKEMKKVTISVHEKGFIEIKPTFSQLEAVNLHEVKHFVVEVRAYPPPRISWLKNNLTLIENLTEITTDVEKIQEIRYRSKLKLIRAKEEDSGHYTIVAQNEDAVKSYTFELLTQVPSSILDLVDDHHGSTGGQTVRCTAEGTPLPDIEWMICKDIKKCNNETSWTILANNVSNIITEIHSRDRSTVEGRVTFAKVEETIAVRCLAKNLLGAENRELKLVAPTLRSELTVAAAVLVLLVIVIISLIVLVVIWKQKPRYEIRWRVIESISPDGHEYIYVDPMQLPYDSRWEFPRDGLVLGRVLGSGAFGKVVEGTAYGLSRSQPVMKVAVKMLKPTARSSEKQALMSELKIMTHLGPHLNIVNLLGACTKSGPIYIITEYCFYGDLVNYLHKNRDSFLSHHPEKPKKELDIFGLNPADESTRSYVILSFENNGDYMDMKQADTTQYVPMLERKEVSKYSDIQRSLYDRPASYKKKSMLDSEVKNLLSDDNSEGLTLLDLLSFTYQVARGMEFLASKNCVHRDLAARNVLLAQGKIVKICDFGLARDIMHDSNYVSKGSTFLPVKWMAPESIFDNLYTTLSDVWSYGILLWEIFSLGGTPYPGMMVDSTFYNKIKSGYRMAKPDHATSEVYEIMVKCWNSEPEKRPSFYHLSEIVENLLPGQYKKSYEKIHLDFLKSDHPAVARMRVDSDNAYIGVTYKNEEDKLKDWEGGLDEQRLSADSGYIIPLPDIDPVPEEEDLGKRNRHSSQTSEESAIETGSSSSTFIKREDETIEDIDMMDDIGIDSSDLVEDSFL

[10] = target: Mitogen-activated protein kinase 13 (Homo sapiens) (UniProt O15264); test: Inhibition of recombinant human GST-tagged P38delta (1 to 365 residues) expressed in Escherichia coli assessed as remaining activity at 1 uM using MBP as substrate incubated for 30 mins in presence of [gamma-33P]ATP by filter binding method relative to control; method in brief: as §2
Mitogen-activated protein kinase 13 (Homo sapiens), sequence (O15264 whole entry, the tested form may be a part): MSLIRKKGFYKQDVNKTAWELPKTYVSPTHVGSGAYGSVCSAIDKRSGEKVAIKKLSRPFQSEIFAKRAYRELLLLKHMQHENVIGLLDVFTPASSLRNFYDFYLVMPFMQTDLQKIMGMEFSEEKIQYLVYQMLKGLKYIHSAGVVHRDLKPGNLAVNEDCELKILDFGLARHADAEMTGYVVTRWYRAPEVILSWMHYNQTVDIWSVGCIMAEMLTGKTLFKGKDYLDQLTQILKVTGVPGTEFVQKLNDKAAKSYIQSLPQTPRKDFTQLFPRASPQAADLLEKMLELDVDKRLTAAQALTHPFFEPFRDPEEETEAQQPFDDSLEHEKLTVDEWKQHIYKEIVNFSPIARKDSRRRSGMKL

[11] = target: Serine/threonine-protein kinase D1 (Homo sapiens) (UniProt Q15139); test: Inhibition of recombinant human N-terminal His6-tagged PKD1 (2 to 912 residues) expressed in baculovirus infected Sf21 cells assessed as remaining activity at 1 uM using KKLNRTLSVA as substrate incubated for 30 mins in presence of [gamma-33P]ATP by filter binding method relative to control; method in brief: as §2
Serine/threonine-protein kinase D1 (Homo sapiens), sequence (Q15139 whole entry, the tested form may be a part): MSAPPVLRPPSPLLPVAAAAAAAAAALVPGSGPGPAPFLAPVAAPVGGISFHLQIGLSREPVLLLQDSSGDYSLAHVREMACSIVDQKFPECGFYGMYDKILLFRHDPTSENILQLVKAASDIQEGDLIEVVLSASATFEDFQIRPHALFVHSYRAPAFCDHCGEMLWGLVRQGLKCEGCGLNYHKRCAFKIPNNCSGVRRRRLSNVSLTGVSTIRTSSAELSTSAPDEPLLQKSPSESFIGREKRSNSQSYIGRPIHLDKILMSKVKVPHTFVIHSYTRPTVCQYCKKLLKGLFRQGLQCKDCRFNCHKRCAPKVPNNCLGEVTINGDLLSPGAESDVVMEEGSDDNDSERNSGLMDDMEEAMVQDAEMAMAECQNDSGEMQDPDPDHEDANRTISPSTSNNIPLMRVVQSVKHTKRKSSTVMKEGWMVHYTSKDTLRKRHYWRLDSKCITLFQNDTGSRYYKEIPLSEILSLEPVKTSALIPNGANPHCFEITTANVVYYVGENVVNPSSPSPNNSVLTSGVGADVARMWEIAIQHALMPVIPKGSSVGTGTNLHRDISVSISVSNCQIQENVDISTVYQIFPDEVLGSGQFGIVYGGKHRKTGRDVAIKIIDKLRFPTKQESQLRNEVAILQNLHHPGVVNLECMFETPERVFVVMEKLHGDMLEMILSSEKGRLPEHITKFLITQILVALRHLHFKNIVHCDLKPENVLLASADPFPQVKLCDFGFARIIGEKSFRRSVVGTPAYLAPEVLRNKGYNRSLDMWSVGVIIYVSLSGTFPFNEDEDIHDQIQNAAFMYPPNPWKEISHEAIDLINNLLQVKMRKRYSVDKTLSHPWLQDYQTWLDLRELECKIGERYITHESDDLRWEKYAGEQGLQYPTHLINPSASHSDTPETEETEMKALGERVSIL

[12] = target: cAMP-dependent protein kinase catalytic subunit alpha (Homo sapiens) (UniProt P17612); test: Inhibition of recombinant human N-terminal GST-tagged PKAalpha (2 to 351 residues) expressed in Escherichia coli assessed as remaining activity at 1 uM using Kemptide as substrate incubated for 30 mins in presence of [gamma-33P]ATP by filter binding method relative to control; method in brief: as §2

## CCC(=O)Nc1cccc(Oc2nc(Nc3ccc(N4CCN(C)CC4)cc3OC)ncc2Cl)c1
[1]
  Activity: 83%
[2]
  Activity: 71%
[3]
  Activity: 67%
[4]
  Activity: 58%
[5]
  Activity: 83%
[6]
  inhibition: Active
[7]
  Activity: 58%
[8]
  inhibition: Active
[9]
  Activity: 96%
[10]
  Activity: 63%
[11]
  Activity: 57%
[12]
  Activity: 84%
